Source: ChEMBL document CHEMBL3853347, “PUMA-dependent apoptosis in NSCLC cancer cells by a dimeric β-carboline” (Bioorg Med Chem Lett, 2016)
Activity calls are given as the source filed them. The rule behind the calls is not given here.

Experiments:
[1] = Upregulation of PUMA expression in human NCI-H1299 cells assessed as after 24 hrs by Western blot analysis; assay type: functional, cell-based
Method in brief: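 PUMA protein measured by western blot in H1299 cells after 24 hrs with compound (3, 5, 10 or 20 μM) or DMSO.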

[2] = Cytotoxicity against human A549 cells assessed as decrease in cell viability after 48 hrs by Alamar blue assay; assay type: functional, cell-based; conditions: A549, 48 h
NCI-H1299 [3] = test: Induction of autophagy in human NCI-H1299 cells assessed as increase in LC3-2 level after 24 hr by Western blot analysis; assay type: functional, cell-based
Method in brief: (§1)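 H1299 cells incubated 24 hrs with compound (3, 5, 10 or 20 μM) or DMSO. LC3 (LC3II band) and p62/SQSTM1 were detected by western blot.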

NCI-H1299 [4] = test: Induction of apoptosis in human NCI-H1299 cells assessed as increase in cleaved lamin A level at 3 to 10 uM after 24 hrs by Western blot analysis; assay type: functional, cell-based
Method in brief: (§2)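 H1299 cells treated 24 hrs with compound (3, 5, 10 or 20 μM) or DMSO. Lysates were probed by western blot for apoptotic markers: cleaved caspase 3, cleaved lamin A and cleaved PARP.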

[5] = Cytotoxicity against human NCI-H1373 cells assessed as decrease in cell viability after 48 hrs by Alamar blue assay; assay type: functional, cell-based; conditions: NCI-H1373, 48 h
[6] = Drug localization in lysosomes of human NCI-H1299 cells at 10 uM after 1 hr by mitotracker green FM/lysotracker red DND-99 staining based confocal microscopy; assay type: ADME, cell-based, Lysosome; conditions: nci-h1299, 1 h
Method in brief: (§3)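 Live H1299 cells exposed to compound for 1 hr, then co-stained with MitoTracker Green FM (mitochondria) and LysoTracker Red DND-99 (lysosomes). Localization was read by live confocal microscopy using the β-carboline's intrinsic fluorescence (Ex/Em 358/461 nm), compared against the organelle stains.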

[7] = Cytotoxicity against human NCI-H441 cells assessed as decrease in cell viability after 48 hrs by Alamar blue assay; assay type: functional, cell-based; conditions: NCI-H441, 48 h
NCI-H1299 [8] = test: Induction of apoptosis in human NCI-H1299 cells assessed as increase in cleaved caspase 3 level after 24 hrs by Western blot analysis; assay type: functional, cell-based; method in brief: as §2
[9] = Cytotoxicity against human NCI-H1993 cells assessed as decrease in cell viability after 48 hrs by Alamar blue assay; assay type: functional, cell-based; conditions: NCI-H1993, 48 h
NCI-H1299 [10] = test: Induction of autophagy in human NCI-H1299 cells assessed as increase in p62/SQSTM1 level at 3 to 10 uM after 24 hr by Western blot analysis; assay type: functional, cell-based; method in brief: as §1
[11] = Cytotoxicity against human NCI-H2009 cells assessed as decrease in cell viability after 48 hrs by Alamar blue assay; assay type: functional, cell-based; conditions: NCI-H2009, 48 h
[12] = Cytotoxicity against human NCI-H1299 cells assessed as decrease in cell viability after 48 hrs by Alamar blue assay; assay type: functional, cell-based; conditions: NCI-H1299, 48 h
NCI-H1299 [13] = test: Induction of apoptosis in human NCI-H1299 cells assessed as increase in cleaved PARP level at 3 to 10 uM after 24 hrs by Western blot analysis; assay type: functional, cell-based; method in brief: as §2
NCI-H1299 [14] = test: Induction of apoptosis in human NCI-H1299 cells assessed as apoptotic cells at 3 uM after 48 hrs by annexin V-phycoerythrin/7-AAD staining based flow cytometry (reference value: 4%); assay type: functional
NCI-H1299 [15] = test: Induction of autophagy in human NCI-H1299 cells transfected with GFP-LC3 assessed as increase in LC3-2 level at 3 to 10 uM after 24 hr by DAPI staining based immunofluorescence assay; assay type: functional, cell-based
NCI-H1299 [16] = test: Induction of apoptosis in human NCI-H1299 cells assessed as increase in cleaved caspase 3 level after 24 hrs by immunofluorescence based confocal microscopy; assay type: functional, cell-based
Method in brief: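 H1299 cells treated 24 hrs with compound (5 or 20 μM) or DMSO, then immunostained for active caspase 3 and imaged by confocal microscopy. Apoptotic fraction was calculated as cells expressing active caspase over total cells; n=3, s.d.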

[17] = Cytotoxicity against human IMR90 cells assessed as decrease in cell viability after 48 hrs by Alamar blue assay; assay type: toxicity, cell-based, IMR-90
NCI-H1299 [18] = test: Induction of autophagy in human NCI-H1299 cells transfected with GFP-LC3 assessed as increase in LC3-2 level at 20 uM after 24 hr by DAPI staining based immunofluorescence assay; assay type: functional, cell-based
Method in brief: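 H1299 cells transiently transfected with GFP-LC3, then treated 24 hrs with compound (3–20 μM) or DMSO. GFP-LC3 puncta were imaged by confocal microscopy and counted per cell; n=30 cells, s.d.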

[19] = Drug localization in lysosomes of human NCI-H1299 cells at 20 uM after 1 hr by mitotracker green FM/lysotracker red DND-99 staining based confocal microscopy; assay type: ADME, cell-based, Lysosome; conditions: nci-h1299, 1 h; method in brief: as §3
NCI-H1299 [20] = test: Induction of apoptosis in human NCI-H1299 cells assessed as apoptotic cells at 15 uM after 48 hrs by annexin V-phycoerythrin/7-AAD staining based flow cytometry (reference value: 4%); assay type: functional

| Drug uptake [6] | Drug uptake [19] | Compound | Activity [1] | IC50 [2] [µM] | Activity (NCI-H1299 [3]) | Activity (NCI-H1299 [4]) | IC50 [5] [µM] | IC50 [7] [µM] | Activity (NCI-H1299 [8]) | IC50 [9] [µM] | Activity (NCI-H1299 [10]) | IC50 [11] [µM] | IC50 [12] [µM] | Activity (NCI-H1299 [13]) | Activity (NCI-H1299 [14]) [%] | Activity (NCI-H1299 [15]) | Activity (NCI-H1299 [16]) | IC50 at 48 h [17] [µM] | Activity (NCI-H1299 [18]) | Activity (NCI-H1299 [20]) [%] |
| --- | --- | --- | --- | --- | --- | --- | --- | --- | --- | --- | --- | --- | --- | --- | --- | --- | --- | --- | --- | --- |
| Active |  | CN(CCNCc1nccc2c1[nH]c1ccccc12)CCNCc1nccc2c1[nH]c1ccccc12 | Dose-dependent effect | 2.9 | Dose-dependent effect | Active | 3.3 | 0.7 | Dose-dependent effect | 1.2 | Active | 1.4 | 1.6 | Active | 97 | Active | Dose-dependent effect | 5.6 |  |  |
|  |  | O[C@]12C=C(c3nccc4c3[nH]c3ccccc34)[C@@H]3CCN(CCCC/C=C\CC1)C[C@@]31C[C@@H]3/C=C\CCCCN3[C@H]12 [MANZAMINE A] |  | 2.3 |  |  | 2.1 | 1.1 |  | 3.9 |  | 1.6 | 1.5 |  |  | Active |  | 6.8 |  |  |
|  | Active | CN(CCN)CCNCc1nccc2c1[nH]c1ccccc12 |  | 20.5 |  |  | 13.2 | 4.3 |  | 9.3 |  | 8.9 | 15.1 |  |  |  |  | 12.9 | Active | 11 |
